A selection: hits, their analogues and other compounds. The true share with any hit is near 0.79%.
hIAP inh: human IAP inhibition; P09923; purified IAP, CDP-Star luminescence, 30 min; inhibition, % at 10 µM; actives 0.12% (n = 330,000); AID 2544;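 active means inhibition reaching a set limit with compound at 10 µM in the primary screen, cut at about 35% in these data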;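 further: plate controls were DMSO wells with enzyme for no effect and no-enzyme buffer wells for full effect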
Target sequence (P09923 whole entry, looked up): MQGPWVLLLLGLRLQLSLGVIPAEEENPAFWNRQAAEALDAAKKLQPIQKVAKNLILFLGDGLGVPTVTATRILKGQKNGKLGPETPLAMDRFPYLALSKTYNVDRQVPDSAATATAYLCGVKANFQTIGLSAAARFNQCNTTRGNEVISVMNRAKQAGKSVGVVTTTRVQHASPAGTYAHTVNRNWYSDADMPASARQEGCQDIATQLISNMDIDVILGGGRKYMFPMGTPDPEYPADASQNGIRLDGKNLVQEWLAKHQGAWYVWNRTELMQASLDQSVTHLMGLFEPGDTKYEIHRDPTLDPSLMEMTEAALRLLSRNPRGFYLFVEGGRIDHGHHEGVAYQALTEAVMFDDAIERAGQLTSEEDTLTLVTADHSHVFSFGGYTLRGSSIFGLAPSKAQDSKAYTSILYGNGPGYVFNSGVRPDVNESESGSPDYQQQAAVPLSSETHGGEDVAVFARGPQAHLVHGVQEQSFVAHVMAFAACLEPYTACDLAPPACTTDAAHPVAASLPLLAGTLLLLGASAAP
hIAP act: increases human intestinal alkaline phosphatase activity; activation factor at 10 µM; actives 0.16% (n = 330,000); purified human IAP, CDP-Star luminescence, 30 min; stronger effect = higher value; 1 = vehicle-only enzyme, 0 = enzyme-free background; P09923;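 active means activation factor of the enzyme at least 2-fold when tested at 20 µM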
mIAP act: increases mouse intestinal alkaline phosphatase activity; muIAP, CDP-Star luminescence, 30 min; stronger effect = higher value; 1 = vehicle-only enzyme signal, 0 = enzyme-free wells; activation factor at 10 µM; AID 2805; actives 0.24% (n = 330,000);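 active means activation factor of at least 2 at 20 µM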
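Assay system: mouse IAP enzyme; reagent: chemiluminescent substrate CDP-Star; dosing: test compounds delivered from DMSO solution; schedule: 30 min at room temperature; measured by: luminescence from enzymatic CDP-Star hydrolysis; controls: DMSO-only wells and no-enzyme negative control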
bIAP act: intestinal alkaline phosphatase (bovine) activation. purified bovine IAP, CDP-star luminescence, 30 min; stronger effect = higher value; fold of DMSO-control signal, blank-subtracted. actives 0.17% (n = 200,000). activation factor at 20 µM;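 active means activation factor of 2 or more at 20 µM, a signal rise over negative controls twice the positive control's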
mIAP inh: blocks mouse intestinal alkaline phosphatase; purified mouse IAP, CDP-Star luminescence, 30 min; actives 0.2% (n = 330,000); inhibition, % at 10 µM;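 active means inhibition of at least 40% at 10 µM in the primary screen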;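 further: plate controls were DMSO with enzyme for no effect and no enzyme wells for full effect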
bIAP inh: blocks bovine intestinal alkaline phosphatase activity | purified bovine IAP, CDP-star luminescence, 30 min | inhibition, % at 20 µM | 190,000 tested, under 10 active | AID 1019;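 active means over 50% inhibition of intestinal alkaline phosphatase at 20 µM in the single-dose screen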
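Assay system – bovine IAP enzyme · Quantity – bovine IAP at 1/65,000,000 final dilution · Detection – CDP-star luminescence signal · Times – 30 min reaction at room temperature · Also added – CDP-star substrate at 30 µM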
mIAP inh confirm: mouse IAP inhibition confirmation. purified mouse IAP, CDP-Star luminescence, 30 min. actives 4.7% (n = 11,000). shares compounds with mIAP inh. inhibition, % at 10 µM;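 active means inhibition of at least 40% at 10 µM in either of the two replicates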;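 further: plate controls were DMSO wells with enzyme for no effect and buffer wells lacking enzyme for full effect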
Starred values were filed as active, the others as inactive; i = inactive; x = no result given.

SMILES | hIAP inh | hIAP act | mIAP act | bIAP act | mIAP inh | bIAP inh | mIAP inh confirm
CCc1nn(CC(=O)NC2CCN(Cc3ccccc3)CC2)c(=O)c2cc3cc(F)ccc3n12 | 12.3 | 0.877 | 1.01 | x | -0.7 | x | x
COc1cc(NC(=O)CN(c2ccc(C)cc2)S(=O)(=O)c2c(C)noc2C)cc(OC)c1 | -20.3 | 1.2 | 1.81 | x | -81.4 | x | x
C=C(C)c1cccc(C(C)(C)NC(=O)NC(c2ccccc2)c2ccc(OC)cc2)c1 (stereo unspecified) | -81.9 | 1.82 | 12* | 0.9 | i | 5.4 | -358.7
O=C(Nc1ccc(F)c(Cl)c1)Nc1csc2ccccc12 | 7.8 | 0.922 | 4.87* | x | -386.9 | x | -115.2
C=CCN=c1scc(-c2ccco2)n1/N=C/c1ccc(O)c(O)c1O | 8.4 | 0.916 | 0.414 | x | 58.6* | x | 67.7*
CC(NC(=O)c1cc2ccccc2oc1=O)c1ccccc1 (stereo unspecified) | -21.0 | 1.21 | 0.973 | x | 2.7 | x | x
Cc1cccc(Nc2ncnc3onc(-c4cccc(Cl)c4)c23)c1C | 2.3 | 0.977 | 0.893 | x | 10.7 | x | x
O=c1[nH]n2c(=O)c3c([nH]c2c1N=Nc1cccc(Cl)c1)CCC3 | x | x | x | 1.2 | x | -24.0 | x
CCOC(=O)c1ccc(NC(=O)Nc2ccc3c(c2)OCCO3)cc1 | -12.2 | 1.12 | 2.92* | 1.1 | -192.3 | -6.1 | -106.4
CCC(Oc1ccccc1)C(=O)NCCCN1CCOCC1 (stereo unspecified) | 2.2 | 0.978 | 1.06 | x | -5.6 | x | x
COc1ccc(C(C)NC(=S)NC2CCCC2)cc1OC (stereo unspecified) | -3.6 | 1.04 | 1.09 | 0.9 | -9.5 | 10.2 | x
COc1ccc(NC(=O)CSc2nnnn2C2CCCCC2)cc1 | -18.6 | 1.19 | 1.04 | x | -3.6 | x | x
CCN(C(=O)Cn1nc(C)n2c(cc3cc(C)ccc32)c1=O)c1ccccc1 | -10.8 | 1.11 | 0.913 | x | 8.7 | x | x
O=C(NCc1csc2ccccc12)Nc1cc(Cl)cc(Cl)c1 | 4.0 | 0.96 | 3.71* | x | -270.8 | x | -144.6
C[C@@H]1O[C@@H](O[C@H]2[C@H](O)[C@@H](O)[C@H](Oc3c(-c4ccc(O)c(O)c4)oc4cc(O)cc(O)c4c3=O)O[C@@H]2CO)[C@H](O)[C@H](O)[C@H]1O | 21.5 | 0.785 | 0.423 | x | 57.7* | x | 48.0*
COc1ccc(NC(=O)Nc2ccc3c(c2)C(=O)N([C@H](C)CO)C[C@H](C)[C@@H](CN(C)S(=O)(=O)c2ccc(F)cc2)O3)cc1 | 4.3 | 0.957 | 2.85* | x | -185.1 | x | -101.3
COc1ccc(CN2CCNC(=O)C2CC(=O)N(C)Cc2nc(C)cs2)c(OC)c1 (stereo unspecified) | -17.3 | 1.17 | 0.942 | x | 5.8 | x | x
OC[C@@H]1[C@@H](c2ccccc2)C(c2ccc(F)cc2)=NN1c1ccccc1 | x | x | 1.84 | x | -84.1 | x | x
COc1ccc(NC(=O)C2CCCN2C(=O)NC2CCCCC2)cc1 (stereo unspecified) | 5.2 | 0.948 | 0.981 | x | 1.9 | x | x
O=C(O)CN(C1CCCCC1)S(=O)(=O)c1ccc(F)cc1 | 13.0 | 0.87 | 0.996 | 1 | 0.4 | -2.9 | x
COc1ccc(NC(=O)CN(C)C(=O)Cc2n[nH]c(=O)c3ccccc23)cc1 | 5.8 | 0.942 | 1 | x | -0.5 | x | x
NS(=O)(=O)c1cc(C(=O)N=Nc2c(O)[nH]c3ccccc23)ccc1Cl | 14.0 | 0.86 | 0.535 | x | 46.5* | x | 48.0*
O=C1CC(c2ccco2)CC(O)=C1C=Nc1cc(Cl)ccc1Cl (stereo unspecified) | 1.5 | 0.985 | 0.602 | 1 | 39.8 | -2.2 | x
COCc1cc(=O)n2[nH]c(-c3ccsc3-n3c(C)ccc3C)cc2n1 | 9.5 | 0.905 | 0.439 | 1 | 56.1* | 4.5 | 58.2*
O=C(O)c1ccc2c(c1)C(=O)N(Cc1ccc3c(c1)OCO3)C2=O | 17.9 | 0.821 | 0.961 | 1 | 3.9 | -2.9 | x
SMILES | hIAP inh | hIAP act | mIAP act | bIAP act | mIAP inh | bIAP inh | mIAP inh confirm
Cc1cc(C)cc(NC2=NC3(CCCCC3)N=C(N)N2)c1 | 1.1 | 0.99 | 2.99* | 3.7* | -199.2 | -269.4 | -222.4
CN(CC(=O)Nc1cccc(Cl)c1)S(=O)(=O)c1ccc2[nH]c(=O)oc2c1 | 13.1 | 0.869 | 0.417 | x | 58.3* | x | 74.1*
Cc1ccc(S(=O)(=O)N(C)C[C@@H]2Oc3ccc(NC(=O)Nc4cccc5ccccc45)cc3C(=O)N([C@H](C)CO)C[C@H]2C)cc1 | -9.3 | 1.09 | 3.25* | x | -225.1 | x | -113.2
CN(C)NC(=S)Nc1cccc(C(F)(F)F)c1 | 11.1 | 0.889 | 0.935 | x | 6.5 | x | x
Cn1cc(S(=O)(=O)Nc2cccc(F)c2)c(=O)n(C)c1=O | 3.4 | 0.966 | 1.17 | 0.9 | -17.4 | 5.8 | x
CC1=C(C#N)C(=O)NC(=O)/C1=C/c1ccc(-c2ccc(S(N)(=O)=O)cc2)o1 | 16.5 | 0.835 | 0.46 | 1 | 54.0* | -3.5 | 70.0*
C[C@H](NC(=O)c1[nH]cnc1C(=O)Nc1ccon1)c1ccccc1 | -79.6 | 1.8 | 0.849 | x | 15.1 | x | x
CCCCC1=CC2=C(c3ccco3)C(=O)C(C)(OC(=O)c3ccc(OC)cc3)C(=O)C2=CN1Cc1ccc2c(c1)OCO2 (stereo unspecified) | 20.1 | 0.799 | 0.565 | x | 43.5* | x | 49.7*
COc1cc(/C=C2/SC(=S)N(Cc3ccccc3)C2=O)ccc1O | 3.9 | 0.961 | 0.721 | x | 27.9 | x | x
O=C(Nc1ccc(Cl)cc1)NC1CCCCC1Cc1ccco1 (stereo unspecified) | -20.5 | 1.21 | 7.83* | 1.6 | i | -55.9 | -110.8
Cc1ccc(NC(=O)C2CC(=O)n3c(nc4ccccc43)N2)cc1Cl (stereo unspecified) | -91.5 | 1.92 | 3.58* | 2.4* | -258.2 | -136.4 | -125.1
Cc1cc(NC(=O)Nc2ccc(Cl)c(Cl)c2)n(-c2ccccc2)n1 | -54.7 | 1.55 | 4.27* | x | -326.8 | x | -178.6
C(=N\C(/N=C/c1ccco1)c1ccco1)/c1ccco1 | -19.2 | 1.19 | 0.27 | 1 | 73.0* | -4.5 | 74.9*
NS(=O)(=O)c1ccc(N=Nc2c(=O)[nH]n3c(=O)c4c([nH]c23)CCCC4)cc1 | -66.2 | 1.66 | 0.522 | 0.5 | 47.8* | x | 62.8*
O=[N+]([O-])c1ccccc1NC(=S)N/N=C/c1ccc(O)c(O)c1 | 13.4 | 0.866 | 0.251 | 0.8 | 74.9* | 18.4 | 72.1*
NS(=O)(=O)c1cccc(NC(=O)CSc2nnc(-c3ccncc3)n2C2CC2)c1 | 5.4 | 0.946 | 0.498 | x | 50.2* | x | 58.5*
O=C(Nc1ccc2c(c1)N(Cc1ccccc1)C(=O)c1ccccc1S2)NC1CC1 | 6.6 | 0.934 | 2.74* | 1.5 | -174.4 | -48.7 | -144.9
Cc1cc(-c2csc(N)n2)c(C)n1Cc1ccco1 | 9.2 | 0.908 | 0.489 | 1.1 | 51.1* | -8.4 | 42.9*
CCOC(=O)C1CCCN(S(=O)(=O)c2ccc3c(c2)N(C(C)=O)CCO3)C1 (stereo unspecified) | -15.5 | 1.16 | 0.974 | x | 2.6 | x | x
COc1ccc(N2CCN(C(CNC(=O)C(=O)NCC(OC)OC)c3ccco3)CC2)cc1 (stereo unspecified) | 17.2 | 0.828 | 1.01 | x | -0.7 | x | x

Source: PubChem (Sanford-Burnham Center for Chemical Genomics)
